The subject of data set [1] is SH-SY5Y. Nature of the data set: cells. The note with it: Homo sapiens, 48 h. Format: functional, cell-based.
A further data set has as its system HeLa. Kind of data set: cells. Format: functional, cell-based. The conditions noted are these: Homo sapiens, 72 h.
For data set [2], the target named is Matrix metalloproteinase-9 (Homo sapiens, UniProt P14780). Nature of the data set: Inhibition of MMP9.
The target of a further data set is T1, Histone deacetylase 11 (Homo sapiens, UniProt Q96DB2).
T1 sequence (Q96DB2 whole entry): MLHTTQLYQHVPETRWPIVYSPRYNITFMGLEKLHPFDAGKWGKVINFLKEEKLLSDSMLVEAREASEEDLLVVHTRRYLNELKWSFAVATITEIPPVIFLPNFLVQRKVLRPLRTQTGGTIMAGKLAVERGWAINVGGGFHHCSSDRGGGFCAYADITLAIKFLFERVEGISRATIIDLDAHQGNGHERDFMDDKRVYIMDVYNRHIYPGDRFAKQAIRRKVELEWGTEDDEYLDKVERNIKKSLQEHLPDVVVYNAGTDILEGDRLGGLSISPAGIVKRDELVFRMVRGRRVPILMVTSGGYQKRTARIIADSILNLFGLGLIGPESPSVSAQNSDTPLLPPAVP
Kind of data set: Inhibition of human recombinant HDAC11 using fluorophore-conjugated substrate Boc-L-Lys(Ac)-AMC after 60 mins.

For data set [3], the target named is T2, Protein deacetylase HDAC6 (Homo sapiens, UniProt Q9UBN7).
T2 sequence (Q9UBN7 whole entry): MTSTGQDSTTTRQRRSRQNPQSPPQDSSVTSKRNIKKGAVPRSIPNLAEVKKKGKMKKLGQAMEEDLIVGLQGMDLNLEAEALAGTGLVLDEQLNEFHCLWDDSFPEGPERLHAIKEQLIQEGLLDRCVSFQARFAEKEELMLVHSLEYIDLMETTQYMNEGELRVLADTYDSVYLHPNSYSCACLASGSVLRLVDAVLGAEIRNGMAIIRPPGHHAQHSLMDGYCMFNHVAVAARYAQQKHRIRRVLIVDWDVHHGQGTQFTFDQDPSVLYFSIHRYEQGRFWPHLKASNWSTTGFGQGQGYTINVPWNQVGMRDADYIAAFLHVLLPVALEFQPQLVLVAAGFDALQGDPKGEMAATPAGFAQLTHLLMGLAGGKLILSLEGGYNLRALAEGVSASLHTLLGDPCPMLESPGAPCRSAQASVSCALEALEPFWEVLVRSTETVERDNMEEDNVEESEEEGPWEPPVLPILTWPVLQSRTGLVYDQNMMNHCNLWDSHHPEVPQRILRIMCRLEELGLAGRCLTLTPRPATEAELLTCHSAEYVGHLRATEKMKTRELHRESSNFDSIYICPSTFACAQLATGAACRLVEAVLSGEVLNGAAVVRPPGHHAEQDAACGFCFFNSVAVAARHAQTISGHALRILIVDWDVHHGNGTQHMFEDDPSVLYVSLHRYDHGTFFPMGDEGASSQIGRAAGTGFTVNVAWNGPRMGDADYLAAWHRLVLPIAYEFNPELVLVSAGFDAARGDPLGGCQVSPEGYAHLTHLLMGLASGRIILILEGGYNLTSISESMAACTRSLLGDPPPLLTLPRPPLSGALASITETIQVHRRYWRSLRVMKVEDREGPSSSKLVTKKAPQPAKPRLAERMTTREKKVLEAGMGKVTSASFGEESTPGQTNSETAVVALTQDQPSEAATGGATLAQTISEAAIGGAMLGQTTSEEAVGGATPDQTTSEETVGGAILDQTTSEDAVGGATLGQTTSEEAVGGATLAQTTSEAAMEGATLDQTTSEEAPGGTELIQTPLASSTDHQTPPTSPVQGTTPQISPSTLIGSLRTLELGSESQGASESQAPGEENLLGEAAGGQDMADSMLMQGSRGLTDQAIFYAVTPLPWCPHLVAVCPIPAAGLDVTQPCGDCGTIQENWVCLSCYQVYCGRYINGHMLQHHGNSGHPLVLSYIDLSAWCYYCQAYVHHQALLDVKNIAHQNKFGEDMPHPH
Nature of the data set: Inhibition of human recombinant HDAC6 using fluorophore-conjugated substrate Boc-L-Lys(Ac)-AMC after 60 mins.

The target in another data set is T3, Histone deacetylase 8 (Homo sapiens, UniProt Q9BY41).
T3 sequence (Q9BY41 whole entry): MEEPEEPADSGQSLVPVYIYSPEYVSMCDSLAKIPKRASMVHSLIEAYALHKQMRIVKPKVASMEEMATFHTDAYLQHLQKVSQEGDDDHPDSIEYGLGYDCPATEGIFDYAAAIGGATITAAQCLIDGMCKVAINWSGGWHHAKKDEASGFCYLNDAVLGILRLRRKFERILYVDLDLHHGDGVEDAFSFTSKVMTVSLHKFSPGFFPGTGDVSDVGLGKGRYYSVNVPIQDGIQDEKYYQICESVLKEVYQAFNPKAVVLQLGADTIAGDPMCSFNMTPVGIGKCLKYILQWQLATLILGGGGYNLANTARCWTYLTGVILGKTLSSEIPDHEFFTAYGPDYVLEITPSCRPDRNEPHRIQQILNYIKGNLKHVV
Kind of data set: Inhibition of human recombinant HDAC8 using Fluor de Lys as substrate.

For data set [4], the target named is Histone deacetylase (Homo sapiens) (UniProt Q13547+O15379+Q9UBN7+Q92769+Q9UQL6+Q8WUI4+Q9BY41+Q96DB2+P56524+Q9UKV0+Q969S8). Nature of the data set: Inhibition of HDAC in retinoic acid-differentiated human SH-SY5Y cells assessed as increase in histone H4 acetylation at 1 uM after 24 hrs by Western blot analysis. In kind it is cell-based.
Data set [5] concerns HepG2. Kind of data set: Induction of apoptosis in human HepG2 cells assessed as hyperacetylation of p53 after 24 hrs by Western blot analysis. Format: functional, cell-based. The essentials:
(§1)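 HepG2 cells are seeded at 2.7×10^5 cells/well in D7 medium (DMEM, 7% FBS), refed after 24 h, and after 1 h at 37 °C treated with DMSO or 1, 5 or 10 µM inhibitor. Lysis is in ice-cold 1% CHAPSO buffer (50 mM Hepes pH 7.4), 45 min at 4 °C. Immunoblots are probed for cleaved caspase 3 Asp175, acetyl-Lys373 p53, total p53 and GAPDH, detected by chemiluminescence, with band densitometry.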
On the technique in general: A western blot detects proteins with antibodies after separation by electrophoresis.

Data set [6] has as its system HepG2. Kind of data set: Induction of apoptosis in human HepG2 cells assessed as cleavage of caspase 3 at 1 to 10 uM after 14 hrs by Western blot analysis. Format: functional, cell-based. The essentials:
as §1

For the next data set, the target named is Stromelysin-1 (Homo sapiens, UniProt P08254). Kind of data set: Inhibition of MMP3 assessed as activity remaining at […].
Sequence of Stromelysin-1 (P08254 100-477 limits assumed): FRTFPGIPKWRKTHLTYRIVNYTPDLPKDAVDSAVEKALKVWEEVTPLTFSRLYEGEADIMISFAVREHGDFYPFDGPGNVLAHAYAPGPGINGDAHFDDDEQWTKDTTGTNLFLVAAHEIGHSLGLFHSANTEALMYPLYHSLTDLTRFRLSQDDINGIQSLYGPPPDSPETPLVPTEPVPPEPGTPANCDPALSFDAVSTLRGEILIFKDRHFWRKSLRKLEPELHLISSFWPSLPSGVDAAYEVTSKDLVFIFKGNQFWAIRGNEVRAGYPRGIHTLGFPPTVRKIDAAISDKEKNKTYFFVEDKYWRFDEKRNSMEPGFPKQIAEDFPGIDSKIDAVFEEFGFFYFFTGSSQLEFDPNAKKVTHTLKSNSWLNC
For data set [7], the system named is SH-SY5Y. Nature of the data set: Cytotoxicity against retinoic acid-differentiated human SH-SY5Y cells assessed as cell survival at 20 uM. In kind it is cell-based. The essentials:
(§2)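 SH-SY5Y cells are differentiated for 7–8 days in 1% FBS medium with 10 µM retinoic acid, then seeded at 2×10^4 cells/well in 1% FBS medium with 5 µM RA. After 24 h they go into phenol-red-free 1% FBS/RA medium with DMSO or 0.5–50 µM inhibitor, without or with 100 µM LY294002, for 24 h. Readout: XTT viability as % survival vs vehicle, four replicates ± SD, one-way ANOVA with Dunnett.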

The subject of data set [8] is SH-SY5Y. Kind of data set: Neuroprotective activity against LY294002-induced stress in retinoic acid differentiated human SH-SY5Y cells assessed as cell survival at 0.5 uM. In kind it is functional, cell-based. In outline:
as §2

From ChEMBL document CHEMBL1914352, “Design, synthesis, docking, and biological evaluation of novel diazide-containing isoxazole- and pyrazole-based histone deacetylase probes” (J Med Chem, 2011) come the findings set out here.

The source made the active and inactive calls. The rule behind the calls is not given here. Where only a bound is given, the exact number is not on record here.

What is called EC50 is the concentration giving half of the maximal effect. Read a low EC50 as higher potency in that assay. For orientation: IC50 means the concentration needed to halve the response being measured.

Sequence of Matrix metalloproteinase-9 (P14780 whole entry): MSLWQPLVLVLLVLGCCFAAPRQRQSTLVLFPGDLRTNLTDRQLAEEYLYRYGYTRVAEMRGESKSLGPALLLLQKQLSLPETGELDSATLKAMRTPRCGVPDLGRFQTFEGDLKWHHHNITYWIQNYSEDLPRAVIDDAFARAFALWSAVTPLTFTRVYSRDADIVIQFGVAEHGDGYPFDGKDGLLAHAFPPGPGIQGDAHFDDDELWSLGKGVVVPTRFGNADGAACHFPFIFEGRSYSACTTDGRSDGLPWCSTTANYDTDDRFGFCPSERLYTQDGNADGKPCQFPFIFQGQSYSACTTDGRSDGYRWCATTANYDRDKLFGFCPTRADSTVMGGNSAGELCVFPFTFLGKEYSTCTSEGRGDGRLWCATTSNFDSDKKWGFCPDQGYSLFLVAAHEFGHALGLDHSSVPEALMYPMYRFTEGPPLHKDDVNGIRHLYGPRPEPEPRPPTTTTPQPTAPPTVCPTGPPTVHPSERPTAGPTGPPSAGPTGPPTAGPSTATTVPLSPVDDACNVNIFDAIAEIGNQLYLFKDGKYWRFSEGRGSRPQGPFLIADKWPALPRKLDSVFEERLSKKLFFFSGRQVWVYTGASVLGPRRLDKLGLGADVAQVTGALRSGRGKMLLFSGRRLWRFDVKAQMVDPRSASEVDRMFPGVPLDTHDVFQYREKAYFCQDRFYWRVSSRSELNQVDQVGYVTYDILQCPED

With `[N-]=[N+]=NCc1cc(N=[N+]=[N-])cc(C(=O)Nc2ccc(-c3cc(C(=O)NCCCCCCC(=O)NO)no3)cc2)c1`, the EC50 in the data set on SH-SY5Y [1] was determined as 32200 nM; with HeLa, 4700 nM. For the same compound, the IC50 in [2] is 22900 nM; on Histone deacetylase 11, 116 nM; in data set [3], 47 nM; at Histone deacetylase 8, 651 nM. For the same compound, the inhibition entry in data set [4] is “Active”. Moreover, the outcome in the data set with HepG2 [5] was inactive. Besides, the result with HepG2 [6] was Active.

Take `[N-]=[N+]=NCc1cc(Cn2cc(NC(=O)CCCCCCC(=O)NO)cn2)cc(N=[N+]=[N-])c1`: the EC50 is 35900 nM with SH-SY5Y [1] and 15000 nM in the data set on HeLa. The Activity is more than 70% at Stromelysin-1 and “Toxic” in the data set with SH-SY5Y [7]. Besides, the IC50 was determined as 476 nM at Histone deacetylase 11, 274 nM in [3] and 17 nM at Histone deacetylase 8. Also, the inhibition result in data set [4] was “Active”. In the data set on SH-SY5Y [8], the outcome was Active.
